Sampled rows, rich in hits. Any-hit rate of the full collection: about 5.9%.
Pyk2 oligo antag: antagonists of human Pyk2 oligomerization; Q293 cells, Pyk2 FERM NanoBiT luminescence; stronger effect = lower value; Q14289; z-score (the deposit names both 25 µM and 10 µM); actives 0.83% (n = 99,000);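 active means Z-score of -3 or lower, scaled per plate to the spread of control and sample wells; inactive means z-score above -3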;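 further: negative z-score means lost luminescence so less FERM oligomerization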
Measles CPE: protection of cells from measles virus; Measles virus-infected cells, CPE protection, absorbance; protection (pct of control), % at 4 µM; actives 1.5% (n = 140,000); in the data active means protection mostly above about 24%, no sharp cut-off; inactive means mostly below about 26%
hDAT+cocaine: human DAT dopamine uptake with cocaine, either direction. AID 449768. Q01959. actives 1.3% (n = 110,000). B-score at 10 µM. LLC-PK1 hDAT cells, [14C]-dopamine uptake with cocaine IC80; actives deviate in either direction;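 active means Z score or B-score, a plate-position-corrected score, falls beyond the plate's 99.7% confidence bounds, in either direction; inactive means both scores lie inside the 99.7% bounds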
Target sequence (Q01959 whole entry, looked up): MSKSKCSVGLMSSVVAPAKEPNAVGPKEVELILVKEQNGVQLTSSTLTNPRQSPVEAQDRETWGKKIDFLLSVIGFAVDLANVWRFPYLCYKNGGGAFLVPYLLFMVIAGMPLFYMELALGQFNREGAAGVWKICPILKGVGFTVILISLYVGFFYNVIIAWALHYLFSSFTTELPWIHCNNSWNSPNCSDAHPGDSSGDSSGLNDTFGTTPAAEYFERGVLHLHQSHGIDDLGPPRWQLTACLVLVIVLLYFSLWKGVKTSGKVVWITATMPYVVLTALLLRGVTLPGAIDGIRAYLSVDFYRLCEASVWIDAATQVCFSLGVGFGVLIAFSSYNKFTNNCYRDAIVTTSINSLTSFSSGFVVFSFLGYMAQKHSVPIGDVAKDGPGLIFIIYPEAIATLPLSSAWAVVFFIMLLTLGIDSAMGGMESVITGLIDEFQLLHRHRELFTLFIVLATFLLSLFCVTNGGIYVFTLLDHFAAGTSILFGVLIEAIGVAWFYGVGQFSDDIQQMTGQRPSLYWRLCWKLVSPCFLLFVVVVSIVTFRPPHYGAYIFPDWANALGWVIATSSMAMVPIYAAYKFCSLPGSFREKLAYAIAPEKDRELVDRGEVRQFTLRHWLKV
Phagocytosis inh: macrophage phagocytosis inhibition; AID 1029; J774A.1 macrophage IgG-bead phagocytosis, imaging; inhibition, % at 5 µM; actives 0.07% (n = 110,000);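 active means inhibition above the mean of the plate negative controls plus 5 SD, cut at about 13% in these data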;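 further: phagocytic index as fraction of beads internalized from green versus red external bead signal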
Cav3 T inh: blocks human Cav3.2 T-type calcium channel | actives 4% (n = 100,000) | AID 449739 | Cav3.2-expressing cells, Fluo-4 calcium fluorescence FDSS; stronger effect = lower value | B-score at 10 µM;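 active means single-dose well whose peak fluorescence ratio is a statistical outlier from its plate by either plate-standardised score or position-corrected B-score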
Rev-RRE block: inhibitors of HIV-1 Rev-RRE RNA interaction. actives 0.79% (n = 97,000). AID 704. P05866. Rev peptide-RRE RNA binding, FRET. inhibition, % at 8 µM;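 active means inhibition above the screen-wide mean plus 3 SD, cut at about 35% in these data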
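System: Cy5-labelled duplex RRE RNA binding fluorescein-labelled HIV Rev peptide; Signal: fluorescein-to-Cy5 FRET, 480 nm excitation; Also added: labelled Rev peptide; Compound: one concentration, 8 µM nominal; Buffer or medium: HEPES pH 7.5 salt buffer with EDTA; Read-out: % inhibition of FRET ratio versus controls; Schedule: 5 min preincubation and 15 min binding, 25 °C.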
Large screens that a line does not name were inactive; ! = not confirmed by another sample.

Cn1c(N)c(C(=O)COC(=O)c2cc(S(=O)(=O)N3CCCCC3)ccc2Cl)c(=O)n(C)c1=O	Measles CPE 27 (no result: Pyk2 oligo antag, hDAT+cocaine, Cav3 T inh, Rev-RRE block)
O=C(CCn1c(=O)[nH]c2ccccc2c1=O)N1CCN(c2ccc(Cl)cc2)CC1	none
C=C1CC2C(=O)N(Cc3ccccc3)C(C(=O)OCC)(C(=O)OCC)C1N2C(=O)OC(C)(C)C (stereo not given)	none (no result: Pyk2 oligo antag, Measles CPE, Phagocytosis inh, Rev-RRE block)
COc1ccc(Cl)cc1Nc1nc(C)cc(C)c1C(N)=O	none (no result: Phagocytosis inh, Cav3 T inh)
CCCCOc1ccc(C(=O)O)cc1	none
CCOC(=O)C(CC)Sc1nnc(COc2ccc(C)cc2)n1-c1ccccc1 (stereo not given)	Measles CPE 27.7, Cav3 T inh -7.35 (no result: Phagocytosis inh)
COc1cc(NC(=O)CSc2nc3ccccc3n2-c2ccccc2)c(C)cc1[N+](=O)[O-]	none (no result: Pyk2 oligo antag, hDAT+cocaine, Cav3 T inh, Rev-RRE block)
O=C(Nc1nnc(C2CC2)s1)C1Cc2ccccc2CN1S(=O)(=O)c1ccccc1F (stereo not given)	Pyk2 oligo antag -3.7 (no result: Phagocytosis inh)
COc1ccc(CCC(N)=O)cc1OC	Measles CPE 27
CCN(CC)c1ccc2cc(NC(=O)CCC(=O)O)c(=O)oc2c1	none (no result: Phagocytosis inh, Rev-RRE block)
COC(=O)c1ccc2c(=O)n(CCCCCC(=O)N3CCN(c4ccccc4)CC3)c(=O)[nH]c2c1	hDAT+cocaine -8.3!
CCCn1c(N)c(C(=O)CSc2nnc(Cc3ccccc3)o2)c(=O)n(C)c1=O	Cav3 T inh -7.8 (no result: hDAT+cocaine, Phagocytosis inh)
COCCn1nnnc1C(c1ccc(OC)cc1OC)N1CCN(c2ccccc2)CC1 (stereo not given)	Pyk2 oligo antag -4.11 (no result: Cav3 T inh)
COc1ccc(NC(=O)Cn2nnc(-c3ccccc3F)n2)cc1	Measles CPE 49 (no result: Cav3 T inh)
N#CC(c1cccc(Cl)c1)c1ccc2c(C(F)(F)F)cc(C(F)(F)F)nc2n1 (stereo not given)	Cav3 T inh -9.2
CCOc1ccc(C(=O)CC(=O)C(=O)NCCc2ccc(OC)c(OC)c2)cc1	Measles CPE 38 (no result: Pyk2 oligo antag, hDAT+cocaine, Cav3 T inh, Rev-RRE block)
Cc1nnc(N(C)C(=O)c2ccccn2)s1	Measles CPE 53 (no result: hDAT+cocaine, Phagocytosis inh, Cav3 T inh)
COc1ccc(NC(=O)[C@@H]2CC=C[C@@H]3CCN(C4CCCCC4)C(=O)[C@@H]32)cc1	none (no result: Pyk2 oligo antag, Measles CPE, Phagocytosis inh, Rev-RRE block)
CCC1=C(OC(=O)N(CC)CC)N2C(=O)OC(=NCCOC)[C@]2(Cc2ccccc2)[C@H]2C1=CC[C@H]1C(=O)N(C)C(=O)[C@H]12	none (no result: Pyk2 oligo antag, Measles CPE, Phagocytosis inh, Rev-RRE block)
CC1=C(C)CC(C(=O)NCCc2ccccc2)C(C(=O)O)C1 (stereo not given)	none
Cc1ccc(CNC(=O)C2CC(c3ccccc3F)=NO2)cc1 (stereo not given)	none (no result: Pyk2 oligo antag, Measles CPE, Phagocytosis inh, Rev-RRE block)
O=C(NC1CCCCC1)C(c1ccccc1)N(Cc1ccc2c(c1)OCO2)C(=O)c1cnsn1 (stereo not given)	Cav3 T inh -7.49 (no result: Phagocytosis inh)
CC(C)OCCCNC(=O)CCC(=O)NNc1nc2ccccc2c2nc(-c3ccccc3)nn12	none (no result: Pyk2 oligo antag, hDAT+cocaine, Cav3 T inh, Rev-RRE block)
CCOC(=O)CSCC(=O)Nc1c(C(=O)C2CC2)oc2ccccc12	Cav3 T inh -4.7 (no result: Phagocytosis inh)
Cc1cc(NS(=O)(=O)c2ccccc2)cc(Cl)c1O	none (no result: Measles CPE)
O=C(NCc1ccco1)c1ccc(S(=O)(=O)N2CCOCC2)cc1	none (no result: Phagocytosis inh)
Cc1oc2c(CN3CCCC3)c(O)ccc2c(=O)c1Oc1ccccc1Br	Measles CPE 19 (no result: Phagocytosis inh)
COc1cc2nc(CN(C)Cc3nc4ccccc4c(=O)[nH]3)[nH]c(=O)c2cc1OC	none
O=[N+]([O-])c1ccc(NC(=S)N2CCc3ccccc3C2)cc1	none (no result: Pyk2 oligo antag, hDAT+cocaine, Cav3 T inh, Rev-RRE block)
CCc1ccc(NC(=O)C(C)OC(=O)c2cccc(S(=O)(=O)N3CCc4ccccc4C3)c2)cc1 (stereo not given)	none (no result: Pyk2 oligo antag, hDAT+cocaine, Cav3 T inh, Rev-RRE block)
C=C(C)CSc1nncn1/N=C/c1ccc(OC)cc1	Cav3 T inh -6
CC(C)=N/N=C1/NC(=O)C(CC(=O)Nc2cc(Cl)ccc2C)S1 (stereo not given)	none (no result: Pyk2 oligo antag, hDAT+cocaine, Cav3 T inh, Rev-RRE block)
CCc1ccc(C(=O)COC(=O)C(Cc2ccccc2)NC(=O)c2ccc(Cl)cc2)cc1 (stereo not given)	Measles CPE 45, Cav3 T inh -4.8
COc1cc2cc(C(c3nnnn3C3CCCC3)N3CCCCCC3)c(=O)[nH]c2cc1OC (stereo not given)	Rev-RRE block 58
CC(C)(C)N1OC2CC1c1nc3ccccc3n1C2 (stereo not given)	none (no result: Pyk2 oligo antag, Measles CPE, Phagocytosis inh, Rev-RRE block)
CC(C)(C)OC(=O)NCCc1nnc(SCc2ccc(Cl)cc2Cl)o1	Cav3 T inh -5.2 (no result: Phagocytosis inh)
C#Cc1ccc([C@H]2C=C(C(=O)NCc3nc4ccccc4[nH]3)O[C@@H](OCC)[C@@H]2CCCO)cc1	hDAT+cocaine 4.2 (no result: Pyk2 oligo antag, Measles CPE, Phagocytosis inh, Rev-RRE block)
COc1ccc(-c2csc(N3C(=N)SCC3=O)n2)cc1	hDAT+cocaine 1.9 (no result: Phagocytosis inh)
Cc1ccc(NS(=O)(=O)c2ccc(N3C(=O)CCC3=O)cc2)cc1	none
